Compound activity: PubChem, several laboratories
HCV NS3 hel inh: HCV NS3 helicase inhibition; NS3 helicase DNA unwinding, Cy5 molecular beacon fluorescence; 290,000 tested, 0.56% active; AID 1800; inhibition, % at 10.9 µM;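 active = inhibition above the mean of all tested compounds plus 3 SD, set per campaign, cut at about 35% in these data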;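 also: 0% = DMSO wells and 100% = thioflavine S control wells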
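System: NS3 helicase fragment of HCV / Schedule: 1 h at 25 °C / Control set: DMSO alone as 0% and 110 µM thioflavine S as 100% / Reagent: Cy5/quencher beacon DNA duplex and ATP to start / Technique: Cy5 fluorescence / Replication: singlicate / Evaluation: % inhibition of end-to-start signal ratio versus controls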
GRIN3A LBD mod: modulates the human NR3A ligand-binding domain; 340,000 tested, 2.5% active; Tm shift relative to glycine control, % at 25 µM; NR3A LBD differential scanning fluorimetry, Tm shift; 0% = protein alone, 100% = glycine-bound protein;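 active = melting temperature shift of at least 10% of the positive control shift, at one fixed dose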
ZTA counter: blocks Epstein-Barr virus ZTA, an EBNA-1 counter-screen | P03206 | inhibition, % at 11 µM | ZTA-DNA binding, fluorescence polarization | 320,000 tested, 0.15% active; in the data active = inhibition above about 33%
Target sequence (P03206 whole entry, looked up): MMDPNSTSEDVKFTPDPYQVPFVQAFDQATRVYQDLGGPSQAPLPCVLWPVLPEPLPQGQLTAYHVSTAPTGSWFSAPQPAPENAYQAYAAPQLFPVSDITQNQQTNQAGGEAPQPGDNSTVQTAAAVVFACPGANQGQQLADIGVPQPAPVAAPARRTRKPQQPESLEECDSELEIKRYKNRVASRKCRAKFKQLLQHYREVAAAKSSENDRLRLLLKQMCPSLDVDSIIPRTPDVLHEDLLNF
DNA FID counter: fluorescent intercalator displacement, NS3 helicase counter-screen; DNA fluorescent intercalator displacement, fluorescence; inhibition, % at 7.9 µM; 290,000 tested, 0.17% active; in the data active = inhibition above about 37%;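 also: 0% = vehicle and 100% = reference compound; higher means more ethidium bromide displaced from hairpin DNA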
EBNA-1 inhibitor: blocks EBNA-1 binding to DNA | EBNA-1 DNA binding, fluorescence polarization | inhibition, % at 14.8 µM | 300,000 tested, 0.34% active | AID 1950; in the data active = inhibition above about 28%
FGF22 binding: shifts melting point of recombinant human FGF22; AID 651658; recombinant FGF22 thermal shift, SYPRO orange fluorescence; percent of sucrose octasulfate shift, DMSO zero; activity (Tm shift, normalised), % at 9.99 µM; Q9HCT0; 340,000 tested, 1.5% active;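 active = mean Tm shift, scaled 0 neutral to 100 positive control, at about 1.3% or above, every replicate too, limit read from the data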
Target sequence (Q9HCT0 whole entry, looked up): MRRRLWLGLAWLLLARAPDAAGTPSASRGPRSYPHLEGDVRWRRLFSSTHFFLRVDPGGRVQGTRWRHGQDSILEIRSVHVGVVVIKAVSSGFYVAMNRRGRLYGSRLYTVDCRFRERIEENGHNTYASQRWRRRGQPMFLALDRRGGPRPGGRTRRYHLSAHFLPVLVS
* marks the source's active call; other numbers are inactive results; · = not tested or not shown. An excerpt weighted towards active compounds, which were near 3.6% of everything screened.

SMILES	HCV NS3 hel inh	GRIN3A LBD mod	ZTA counter	DNA FID counter	EBNA-1 inhibitor	FGF22 binding
COc1ccc(NC(=O)N(C)C[C@H]2Oc3ccc(N(C)C)cc3CC(=O)N([C@@H](C)CO)C[C@@H]2C)cc1	·	·	·	·	·	0
COc1ccc(CN(C)C[C@@H]2OCCCC[C@@H](C)Oc3ccc(NC(=O)Cc4ccccc4)cc3C(=O)N([C@H](C)CO)C[C@H]2C)cc1	·	·	·	·	·	0
O=C(CN1CCCC1)Nc1ccc(F)cc1	6	-1	6	0	-14	43*
CC1=NN(C(N)=S)C(=O)C1N=Nc1ccccc1C (stereo not given)	1	-2	-37	-2	1	·
O=C(Nc1ccc(Cl)cc1)Nc1nnc(-c2ccncc2)s1	-1	20*	11	-2	-2	·
Cc1c(NS(=O)(=O)c2ccc(Cl)c(C(=O)OC(C)C(=O)NCc3ccco3)c2)c(=O)n(-c2ccccc2)n1C (stereo not given)	2	-1	-2	-29	-10	0
C[C@@H]1CN([C@@H](C)CO)C(=O)Cc2cc(NC(=O)Nc3cccc4ccccc34)ccc2O[C@H]1CN(C)Cc1ccncc1	·	·	·	·	·	2.4*
CCOc1cc(-c2nc(-c3ccccc3OC)no2)cc(OCC)c1OCC	-6	11*	10	-4	-12	·
COCCNC(=O)C[C@H]1C[C@H]2c3cc(NC(=O)c4cccnc4)ccc3O[C@H]2[C@H](CO)O1	·	·	·	·	·	0
COc1ccc(C(=O)NC(=S)Nc2ccc(S(N)(=O)=O)cc2)cc1	-23	-4	-10	-3	-2	0
CCOc1cc(/C=C2/C(=O)ON=C2C)ccc1OCc1ccccc1	5	26*	3	-11	2	1
C=CCn1c(N)c(C(=O)Nc2ccc(C)c(C)c2)c2nc3ccccc3nc21	1	24*	-2	1	-18	·
COc1cccc(NC(=O)COC(=O)c2c3c(nc4ccccc24)CCC(C)C3)c1 (stereo not given)	-22	19*	9	-16	-3	·
S=C(NCCc1ccc(Cl)cc1)NC1CC1	-7	-2	9	-1	2	44*
CCc1nc2c(sc3nc4c(cc32)COC(C)(C)C4)c(=O)n1Cc1ccccc1	-5	1	4	2	0	·
CN(C)C(=O)c1cccc(-c2ccc([C@H]3[C@@H](CO)N4CCCCN(CCC(F)(F)F)C[C@@H]34)cc2)c1	·	·	·	·	·	-1
CNC[C@H]1Oc2ccc(NC(=O)Cn3cnnn3)cc2C(=O)N([C@H](C)CO)C[C@@H]1C	·	·	·	·	·	-1
CCN(/N=C/C=C/c1ccccc1)c1cc(=O)n(C)c(=O)[nH]1	6	-22	-1	-12	7	0
CCOC(=O)c1cc2occc2n1Cc1ccc(F)cc1	-1	15*	8	-1	10	·
O=C(O)CCCC(=O)Nc1cccc(-c2nc3ccccc3[nH]2)c1	1	0	-6	-1	9	·
CO[C@@H]1CN(C)C(=O)c2ccc(NC(C)=O)cc2OC[C@H](C)N(Cc2ccccn2)C[C@@H]1C	·	·	·	·	·	0
COc1ccc(-c2nc(-n3c(C)c(C(C)=O)c(C(C)=O)c3C)sc2C)cc1	9	-4	5	-24	7	·
CCn1c2ccccc2c2cc(NC(=O)COC(=O)c3ccc(O)cc3)ccc21	·	15*	4	·	-6	0
CCC(=O)Nc1cc(C(=O)OCC(=O)c2ccc(Cl)cc2Cl)ccc1C	-1	-4	-15	-5	0	·
COCC(=O)N1CC2(C1)CN(Cc1cc(F)ccc1F)[C@H](CO)c1c2c2ccc(OC)cc2n1C	·	·	·	·	·	0
CC(=O)Nc1cccc(NC(=S)Nc2ccc(F)cc2F)c1	1	-5	-3	1	-2	43*
CCCNC(=O)N1CCC2(CC1)CN(S(C)(=O)=O)[C@H](CO)c1c2c2ccc(OC)cc2n1C	·	·	·	·	·	0
COCC#Cc1cnc2c(c1)C(=O)N([C@H](C)CO)C[C@H](C)[C@@H](CN(C)C(=O)Cc1cccnc1)O2	·	·	·	·	·	0
CS(=O)(=O)N(C(=O)NC(=O)NC12CC3CC(CC(C3)C1)C2)C1CCCCC1	0	-1	-18	-4	-5	44*
CCC(=O)N1CCN(CCN=CC2=C(O)CC(C)(C)CC2=O)CC1	-8	13*	-9	-3	1	·
